Data set [1] in a line: Safety evaluation: blood biochemical indices. The data set is classed as in vivo, ICR mice. The settings on record: normal mice, n = 3. The procedure, abridged:
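ICR mice (20–22 g) were randomly divided into six groups and given the treatments used previously. Blood biochemical indices were then assessed.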

A short description of data set [2]: In vivo toxicity: body weight and H&E staining of major organs. Further details: species or system nude mice. The procedure, abridged: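 BALB/c nude mice bearing subcutaneous axillary A549 xenografts (5 × 10^6 cells) were randomised at mean 80 mm3 into six groups (n = 10). Test formulations were given intravenously every two days for five doses, at 2 mg/kg and 0.8 mg/kg of the two loaded agents. One free-agent control was given by oral gavage at 20 mg/kg over 6 days. Body weight was measured every two days. At the end of treatment, one mouse per group was sacrificed, and heart, liver, spleen, lung and kidney were fixed in 4% paraformaldehyde, sectioned and stained with H&E.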

Regarding `COc1cccc2c1C(=O)c1c(O)c3c(c(O)c1C2=O)C[C@@](O)(C(=O)CO)C[C@@H]3O[C@H]1C[C@H](N)[C@H](O)[C@H](C)O1` [Free DOX, doxorubicin], the “level of serum creatine kinase” value in data set [1] is “significantly elevated”. Moreover, in data set [2] (A549 tumour-bearing nude mice during treatment), the body weight entry is “substantial weight loss”. In addition, in data set [2] (nude mice bearing subcutaneous A549 tumour), the “cardiac tissue histology (H&E)” value is listed as “noticeable cardiac tissue degeneration”.

Source of the values: article PMC7480498 (Journal of Extracellular Vesicles, 2020).
